Source: PubChem BioAssay
Sampled rows, rich in hits. Any-hit rate of the full collection: about 4.6%.
UCH37 inh: human UCH37 deubiquitinating enzyme inhibition. purified proteasome/UCH37, Ub-AMC cleavage fluorescence. inhibition, % (test concentration not listed). actives 0.33% (n = 330,000);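 active = mean inhibition over replicate wells above about 20%, limit read from the data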;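 also: 0% = compound-free wells with enzyme and 100% = wells lacking proteasome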
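System: Proteasome-associated human UCH37 deubiquitinase; Input: 0.15 nM proteasome in added enzyme buffer; Also added: Ub-AMC substrate from 1 µM stock; Incubation: 30 min compound-proteasome preincubation then 25 min substrate reaction, room temperature; Detection: fluorescence, ex 355 nm, em 460 nm; Read-out: % inhibition of Ub-AMC cleavage fluorescence; Benchmarks: no-proteasome and no-compound wells.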
FAS TE block: inhibitors of human fatty acid synthase thioesterase domain. P49327. recombinant FAS-TE, OMFH fluorogenic substrate, fluorescence endpoint. inhibition, % at 15 µM. actives 0.67% (n = 360,000). AID 602261;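 active = compounds whose normalised, plate-corrected inhibition of enzyme fluorescence in the single-dose primary screen is 50% or more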;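 also: 0% = DMSO with enzyme and 100% = substrate without enzyme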
HDAC3 inhib: inhibitors of human histone deacetylase 3; recombinant HDAC3, fluorogenic peptide/trypsin coupled, fluorescence; inhibition, % at 8.3 µM; actives 0.15% (n = 320,000); in the data active = inhibition above about 26%, passing the limit was not always enough
Rtt109 HAT inh: blocks Candida albicans Rtt109/Vps75 acetyltransferase activity | Q5AAJ8 | purified Rtt109/Vps75, ThioGlo CoA-SH fluorescence, 4 h | inhibition, % at 34.9 µM | actives 0.16% (n = 330,000);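 active = inhibition of at least 50% in every replicate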
Target sequence (Q5AAJ8 whole entry, looked up): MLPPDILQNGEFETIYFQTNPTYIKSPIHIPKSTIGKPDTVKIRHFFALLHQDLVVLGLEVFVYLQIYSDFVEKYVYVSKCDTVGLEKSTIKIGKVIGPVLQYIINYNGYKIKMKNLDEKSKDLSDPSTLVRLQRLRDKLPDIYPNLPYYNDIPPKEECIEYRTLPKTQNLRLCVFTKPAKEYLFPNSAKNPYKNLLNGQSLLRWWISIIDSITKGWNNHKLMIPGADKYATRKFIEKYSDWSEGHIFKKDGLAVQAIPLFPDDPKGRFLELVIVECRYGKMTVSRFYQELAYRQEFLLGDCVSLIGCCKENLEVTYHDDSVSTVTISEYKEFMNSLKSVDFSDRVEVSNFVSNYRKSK
ALR H2O2 inh: inhibitors of human sulfhydryl oxidase ALR | purified ALR, DTT oxidation, H2O2 HRP-luminol luminescence | inhibition, % (no concentration beside the values) | actives 3.8% (n = 290,000);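 active = mean replicate inhibition above about 79%, with every replicate also reaching it, limit read from the data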
Target sequence (P55789 whole entry, looked up): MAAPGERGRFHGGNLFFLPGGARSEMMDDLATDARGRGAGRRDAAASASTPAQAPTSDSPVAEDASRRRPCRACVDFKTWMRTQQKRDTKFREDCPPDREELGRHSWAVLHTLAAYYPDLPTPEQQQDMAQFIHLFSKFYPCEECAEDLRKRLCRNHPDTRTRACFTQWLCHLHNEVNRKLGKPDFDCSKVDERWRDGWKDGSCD
M18AAP inhibitor: PfM18AAP enzyme inhibition. inhibition, % at 7.35 µM. recombinant PfM18AAP, H-Glu-NHMec fluorogenic cleavage. actives 1.2% (n = 290,000);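 active = inhibition above the campaign mean inhibition over all tested compounds plus 3 SD, cut at about 28% in these data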;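 also: 0% = plate median of test compound wells and 100% = 2 mM ZnCl2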
Active calls of the source: *; ? = inconclusive; . = not tested or not shown.

SMILES	UCH37 inh	FAS TE block	HDAC3 inhib	Rtt109 HAT inh	ALR H2O2 inh	M18AAP inhibitor
CC(C)Nc1nc(NC(C)C)nc(Oc2ccc(C=NO)cc2)n1	0	.	.	.	.	.
Oc1oc(-c2ccccc2Br)nc1C=Nc1ccccn1	8	.	.	.	.	.
COc1ccc(-c2c(-c3ccc(O)cc3O)n[nH]c2C(F)(F)F)cc1	3	9	11	7	.	-4
Cc1ccc(NCc2nc3ccccc3n2C)c(C)c1	2	14	1	1	98*	2
Cc1ccccc1S(=O)(=O)NC1OC(=O)C(Oc2ccccc2)=C1Br (centres undefined)	5	-3	-2	1	95*	4
CCCCN(CCCNC(=O)CN1C(=O)COc2ccccc21)c1ccccc1	3	19	3	4	65	4
CC1CCN(c2ccc(C(F)(F)F)cc2N)CC1	1	14	-3	9	98*	-13
O=C(CSc1c2c(nc3cc(Cl)ccc13)CCCC2)NCCCN1CCOCC1	9	-4	3	-34	97*	1
COc1cccc(C(=O)CSc2nnc(-c3ccco3)n2CC2CCCO2)c1 (centres undefined)	-1	-1	10	4	91*	-7
COc1cc(-c2cc(C(=O)O)c3c(OC)c(OC)c(OC)cc3n2)ccc1O	6	-7	1	3	98*	15
CCCCNC(=O)N(O)C1N(N=Cc2ccco2)C(=S)SC1(C)C (centres undefined)	15	.	.	.	.	.
CCOc1ccccc1C=NNc1ccnc(=O)[nH]1	6	.	.	.	.	.
N#Cc1c(SCC(=O)Nc2nc3ccccc3s2)sc2c(O)cc(=O)[nH]c12	-1	-1	3	-2	99*	.
CCn1c(C)nc2cc(C(=O)NN=Cc3ccc(O)cc3)ccc21	6	.	.	.	.	.
C[C@@H](C(=O)Nc1ccc(SC(F)F)cc1)N1C(=O)C2CCCCC2C1=O (some centres undefined)	2	4	-7	1	90*	.
NNc1nc2c(F)cccc2s1	4	-8	1	-3	-4	30*
O=C(Nc1nnc(-c2ccccc2)s1)c1ccc(F)cc1	-3	-7	-1	-5	-10	-3
O=C(Nc1ccc2c(c1)nc1n2CCSC1)c1ccccc1	-1	-8	9	0	99*	-15
Cc1cccc(C)c1-n1c(C)cc(C=NNC(=O)c2ccncc2)c1C	9	.	.	.	.	.
CCOC(=O)CC(=O)CSc1ncnc2c1nnn2-c1ccc(F)cc1	.	-2	61*	-43	.	-15
O=c1cc(C(F)(F)F)[nH]c(=S)n1-c1ccccc1	7	-4	11	0	-1	30*
O=C(Nc1ccc(N2CCCC2)cc1)c1ccccc1F	6	-8	0	2	22	5
O=C(c1ccc(F)cc1F)N1CCCC(c2nc(-c3ccc(F)cc3)no2)C1 (centres undefined)	4	-8	0	4	-28	-1
O=C(O)c1ccc([N+](=O)[O-])nc1	.	-5	.	.	.	.
O=C(O)/C(=C\c1cccc(F)c1)c1ccc(S(=O)(=O)N2CCCCC2)s1	1	-8	3	4	5	-4
SMILES	UCH37 inh	FAS TE block	HDAC3 inhib	Rtt109 HAT inh	ALR H2O2 inh	M18AAP inhibitor
CCOC(=O)CSc1nc2sc3c(c2c(=O)n1-c1ccccc1)CCN(C)C3	-73	-2	0	-24	100*	8
CC(=NOCc1ccccc1)c1c(O)cc(C(C)C)n(-c2ccccc2)c1=O	-3	.	.	.	.	.
COc1cc(C=NNC(=O)c2ccncc2)ccc1OC(C)=O	7	.	.	.	.	.
COc1ccc(C(=O)NN=Cc2ccc(OC)c(CN3CCN(c4ccc(F)cc4)CC3)c2)cc1	2	.	.	.	.	.
CN(c1ccccc1C(=O)N1CCN(c2ccccc2F)CC1)S(=O)(=O)c1ccccc1	1	6	4	4	-17	1
O=C(COc1ccc(Br)cc1)Nc1ccncc1	3	-6	7	-1	3	0
COc1ccc(OCC(=O)NN=C2CCCc3ccccc32)cc1	1	.	.	.	.	.
Cc1ccc(NC(=O)c2cc(NC(=O)c3ccco3)ccc2N2CCOCC2)cc1	-39	7	6	-4	12	2
CC1=NC(=O)C(N=Nc2ccccc2C(=O)O)N1c1ccccc1 (centres undefined)	21*	-2	.	35	.	1
COc1cc(-n2c(-c3ccccc3)n[nH]c2=S)c(OC)cc1Cl	1	-1	-2	11	79*	14
CCOC(=O)c1sc(-c2ccc(Br)cc2)cc1N	-15	27	3	-5	-1	-6
CCOC(=O)c1c(C)[nH]c(N=Nc2ccc(C)cc2)c1C	5	19	10	0	-13	-16
COc1cc(/C=C/C(=O)OCC(=O)NCCC2=CCCCC2)ccc1O	0	-1	?	10	99*	9
CC1CCCC(NC(=O)COC(=O)c2ccc([N+](=O)[O-])o2)C1C (centres undefined)	13	2	1	-8	-14	.
CCOc1ccc(C2C(C(=O)Nc3ccccc3)=C(C)N=c3sc(=Cc4cccc(OCC(=O)O)c4)c(=O)n32)cc1 (centres undefined)	3	.	.	.	.	.
C=CCn1c(SCC(=O)c2ccc(O)c(O)c2)nnc1-c1cccc(Cl)c1	4	-4	-5	8	98*	.
C/C(C=Nn1cnnc1)=C/c1ccccc1	3	.	.	.	.	.
Cc1ccc(NC(=O)C(C)N2C(=O)C3CC=C(Cl)CC3C2=O)cc1 (centres undefined)	1	-2	-10	-1	-7	12
N=C1/C(=C/c2cccs2)C(=O)N=C2SN=C(SCc3ccccc3)N12	1	6	1	13	96*	-4
COc1ccccc1Nc1nc(C2(C)CCC(=O)O2)cs1 (centres undefined)	1	-5	3	2	96*	-1
O=C(CSCCc1ccccn1)Nc1ccc(Br)cn1	0	-4	-8	-2	99*	-7
Cc1ccc(N2C(=O)CC(SCC(=O)Nc3ccc(S(N)(=O)=O)cc3)C2=O)cc1 (centres undefined)	1	-4	5	-74	99*	-2
Cc1cccc(C=NNC(=O)c2cc(-c3cccnc3)nc3c2c(C)nn3-c2ccccc2)c1	-264	.	.	.	.	.
Cc1[nH]n(-c2ccccc2)c(=O)c1C=NC1CCCCC1	3	-5	16	59*	2	4
COc1ccccc1CNc1cc(C)ccc1C	3	3	-1	3	83*	-3
Cc1ccc(NN=Cc2c(O)cc(C)oc2=O)cc1	11	.	.	.	.	.
COc1ccc(NC(=O)c2ccc(COc3ccccc3OC)o2)cc1OC	5	-3	6	9	-28	-5
COc1ccc(-c2cc(C(F)(F)F)c3c(=O)n(-c4ccccc4)[nH]c3n2)cc1	9	2	3	.	99*	0
CCN(CC)C(=O)CC(c1ccc(N(C)C)cc1)c1c(OC)cc(OC)c2ccc(=O)oc12 (centres undefined)	2	-11	6	-7	98*	.
CN1C(=O)CC(N2CCN(c3ccc(Cl)cc3)CC2)C1=O (centres undefined)	1	-8	-2	0	98*	-8
